For one experiment, the system named is Escherichia coli. Description: Antibacterial activity against Escherichia coli ATCC 25922. It counts as functional. The settings on record: for MIC: Escherichia coli, ATCC 25922. A digest of the protocol: (§1)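 MIC by serial dilution in Mueller-Hinton broth tubes, pH adjusted to 5.0 with phosphate buffer. A standardized bacterial suspension was inoculated and incubated 16-18 h at 37 °C, and MIC was read as the lowest concentration with no visible growth. Zones were also measured in agar wells on seeded plates, with compounds in DMSO and a DMSO control, triplicate plates, 37 °C for 3-4 days.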

A further experiment deals with Aspergillus fumigatus. Description: Antifungal activity against Aspergillus fumigatus NCIM 902. In kind it is functional. The following applies: for MIC: Aspergillus fumigatus, NCIM 902.
A further experiment relates to Staphylococcus aureus. Description: Antibacterial activity against Staphylococcus aureus ATCC 25923. In kind it is functional. The following applies: for MIC: Staphylococcus aureus, ATCC 25923. A digest of the protocol:
as §1

The subject of the next experiment is Klebsiella pneumoniae. Kind of experiment: Antibacterial activity against Klebsiella pneumoniae. In kind it is functional. The settings on record: for MIC: Klebsiella pneumoniae. A digest of the protocol:
as §1

The test system of a further experiment is Talaromyces marneffei. Description: Antifungal activity against Penicillium marneffei. The settings on record: for MIC: Talaromyces marneffei. It counts as functional. A digest of the protocol: (§2)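 Agar-well diffusion on Sabouraud agar at pH 5.7. Plates were lawned with a saline spore suspension (one loopful in 3 ml), decanted and dried 1 h at 37 °C. Compounds in DMSO went into punched wells, with a DMSO solvent control. Plates were run in triplicate and kept at 37 °C for 3-4 days, with inhibition-zone diameter as read-out.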

A further experiment relates to Pseudomonas aeruginosa. Kind of experiment: Antibacterial activity against Pseudomonas aeruginosa ATCC 27853. In kind it is functional. The following applies: for MIC: Pseudomonas aeruginosa, ATCC 27853. A digest of the protocol: as §1
The subject of the next experiment is Aspergillus flavus. Kind of experiment: Antifungal activity against Aspergillus flavus NCIM 524. The following applies: for MIC: Aspergillus flavus, NCIM 524. It counts as functional. A digest of the protocol:
as §2

Another experiment deals with Trichophyton benhamiae. Kind of experiment: Antifungal activity against Trichophyton mentagrophytes. It counts as functional, Arthroderma benhamiae. The following applies: for MIC: Trichophyton benhamiae. A digest of the protocol:
as §2

Here are results for 13 compounds from ChEMBL document CHEMBL1143805, “Synthesis and antimicrobial activities of some novel 1,2,4-triazolo[3,4-b]-1,3,4-thiadiazoles and 1,2,4-triazolo[3,4-b]-1,3,4-thiadiazines carrying thioalkyl and sulphonyl phenoxy moieties” (2007).

Each structure is given as a SMILES string. Converted amounts (≈) assume the structure as drawn.

As to `CS(=O)(=O)c1ccc(OCc2nnc3sc(-c4cccc(Cl)c4)nn23)cc1`, the “inhibition zone (IZ)” value in the experiment with Escherichia coli is listed as 11 mm; in the experiment on Aspergillus fumigatus, 11 mm; in the experiment on Staphylococcus aureus, 11 mm; in the experiment with Klebsiella pneumoniae, 11 mm; with Talaromyces marneffei, less than 10 mm; with Pseudomonas aeruginosa it was 11 mm. In addition, the “inhibition zone (IZ)” value in the experiment on Aspergillus flavus and with Trichophyton benhamiae was 11 mm throughout. Further, the MIC in the experiment on Escherichia coli came out at 12.5 µg/mL (≈ 29.7 µM); in the experiment with Aspergillus fumigatus it was 12.5 µg/mL (≈ 29.7 µM); against Staphylococcus aureus it was 12.5 µg/mL (≈ 29.7 µM); against Klebsiella pneumoniae it was 12.5 µg/mL (≈ 29.7 µM); in the experiment on Talaromyces marneffei, 25 µg/mL (≈ 59.4 µM); in the experiment on Pseudomonas aeruginosa it was 12.5 µg/mL (≈ 29.7 µM). For the same compound, the minimum inhibitory concentration (MIC) with Aspergillus flavus and in the experiment with Trichophyton benhamiae was 12.5 µg/mL (≈ 29.7 µM) each time.

On to `CCSc1ccc(OCc2nnc3n2N=C(c2ccc(O)c(C(N)=O)c2)CS3)cc1`, for which the “inhibition zone (IZ)” value in the experiment on Escherichia coli, in the experiment on Aspergillus fumigatus, in the experiment on Staphylococcus aureus, in the experiment on Klebsiella pneumoniae, with Talaromyces marneffei and with Pseudomonas aeruginosa was 16 mm throughout. The “inhibition zone (IZ)” value in the experiment with Aspergillus flavus and in the experiment with Trichophyton benhamiae was 16 mm throughout. Further, the minimum inhibitory concentration (MIC) against Escherichia coli, in the experiment on Aspergillus fumigatus, in the experiment with Staphylococcus aureus, with Klebsiella pneumoniae, in the experiment with Talaromyces marneffei and in the experiment with Pseudomonas aeruginosa was 6.25 µg/mL (≈ 14.2 µM) throughout. Moreover, the MIC against Aspergillus flavus and in the experiment with Trichophyton benhamiae was 6.25 µg/mL (≈ 14.2 µM) in each case.

For `CS(=O)(=O)c1ccc(OCc2nnc3n2N=C(c2ccc(Cl)cc2)CS3)cc1`, the “inhibition zone (IZ)” value with Escherichia coli, in the experiment with Aspergillus fumigatus, in the experiment on Staphylococcus aureus, with Klebsiella pneumoniae, in the experiment with Talaromyces marneffei and in the experiment on Pseudomonas aeruginosa was less than 10 mm in each case. Besides, the “inhibition zone (IZ)” value in the experiment on Aspergillus flavus and with Trichophyton benhamiae was less than 10 mm in each case. The MIC against Escherichia coli, in the experiment with Aspergillus fumigatus, with Staphylococcus aureus, against Klebsiella pneumoniae, in the experiment on Talaromyces marneffei and with Pseudomonas aeruginosa was 25 µg/mL (≈ 57.5 µM) throughout. Also, the MIC against Aspergillus flavus and in the experiment on Trichophyton benhamiae was 25 µg/mL (≈ 57.5 µM) throughout.

For the compound `CCSc1ccc(OCc2nnc3n2N=C(c2ccc(Cl)cc2Cl)CS3)cc1`, the “inhibition zone (IZ)” value in the experiment on Escherichia coli, with Aspergillus fumigatus, with Staphylococcus aureus, in the experiment with Klebsiella pneumoniae, in the experiment with Talaromyces marneffei and in the experiment on Pseudomonas aeruginosa was less than 10 mm each time. In addition, the “inhibition zone (IZ)” value with Aspergillus flavus and in the experiment on Trichophyton benhamiae was less than 10 mm in each case. The MIC in the experiment with Escherichia coli, against Aspergillus fumigatus, with Staphylococcus aureus, against Klebsiella pneumoniae, in the experiment with Talaromyces marneffei and in the experiment on Pseudomonas aeruginosa was 25 µg/mL (≈ 55.4 µM) each time. Besides, the MIC with Aspergillus flavus and in the experiment on Trichophyton benhamiae was 25 µg/mL (≈ 55.4 µM) throughout.

Consider `COc1ccc(-c2nn3c(COc4ccc(SC)cc4)nnc3s2)cc1`, for which the “inhibition zone (IZ)” value in the experiment with Escherichia coli, with Aspergillus fumigatus, with Staphylococcus aureus, in the experiment with Klebsiella pneumoniae, in the experiment with Talaromyces marneffei and in the experiment on Pseudomonas aeruginosa was 16 mm throughout. Besides, the “inhibition zone (IZ)” value in the experiment on Aspergillus flavus and in the experiment on Trichophyton benhamiae was 16 mm throughout. Besides, the minimal inhibitory concentration (MIC) with Escherichia coli, with Aspergillus fumigatus, with Staphylococcus aureus, against Klebsiella pneumoniae, against Talaromyces marneffei and against Pseudomonas aeruginosa was 6.25 µg/mL (≈ 16.3 µM) throughout. For the same compound, the MIC in the experiment with Aspergillus flavus and in the experiment with Trichophyton benhamiae was 6.25 µg/mL (≈ 16.3 µM) in each case.

Turning to `CCSc1ccc(OCc2nnc3sc(-c4ccccc4O)nn23)cc1`, the “inhibition zone (IZ)” value with Escherichia coli, in the experiment on Aspergillus fumigatus, with Staphylococcus aureus, in the experiment with Klebsiella pneumoniae, in the experiment with Talaromyces marneffei and in the experiment with Pseudomonas aeruginosa was less than 10 mm in each case. In addition, the “inhibition zone (IZ)” value in the experiment with Aspergillus flavus and in the experiment with Trichophyton benhamiae was less than 10 mm throughout. The MIC with Escherichia coli, against Aspergillus fumigatus, with Staphylococcus aureus, against Klebsiella pneumoniae, in the experiment with Talaromyces marneffei and against Pseudomonas aeruginosa was 25 µg/mL (≈ 65 µM) each time. Besides, the MIC with Aspergillus flavus and in the experiment with Trichophyton benhamiae was 25 µg/mL (≈ 65 µM) each time.

For the compound `O=C(O)c1cn(C2CC2)c2cc(N3CCNCC3)c(F)cc2c1=O` [CIPROFLOXACIN], the “inhibition zone (IZ)” value in the experiment on Escherichia coli was found to be 30 mm; with Staphylococcus aureus, 22 mm; in the experiment on Klebsiella pneumoniae it was 23 mm; with Pseudomonas aeruginosa, 25 mm. The MIC against Staphylococcus aureus stood at 1.56 µg/mL (≈ 4.71 µM); against Klebsiella pneumoniae, 6.25 µg/mL (≈ 18.9 µM).

As to `CSc1ccc(OCc2nnc3sc(-c4ccc(N)cc4)nn23)cc1`, the “inhibition zone (IZ)” value in the experiment with Escherichia coli, in the experiment with Aspergillus fumigatus, with Staphylococcus aureus, in the experiment on Klebsiella pneumoniae, in the experiment on Talaromyces marneffei and in the experiment with Pseudomonas aeruginosa was 16 mm each time. Also, the “inhibition zone (IZ)” value with Aspergillus flavus and in the experiment with Trichophyton benhamiae was 16 mm throughout. Besides, the minimal inhibitory concentration (MIC) with Escherichia coli, against Aspergillus fumigatus, against Staphylococcus aureus, with Klebsiella pneumoniae, in the experiment on Talaromyces marneffei and in the experiment with Pseudomonas aeruginosa was 6.25 µg/mL (≈ 16.9 µM) throughout. The minimal inhibitory concentration (MIC) in the experiment with Aspergillus flavus and in the experiment on Trichophyton benhamiae was 6.25 µg/mL (≈ 16.9 µM) in each case.

Turning to `CS(=O)(=O)c1ccc(OCc2nnc3sc(-c4ccccc4Cl)nn23)cc1`, the “inhibition zone (IZ)” value with Escherichia coli is recorded as 11 mm; in the experiment on Aspergillus fumigatus, 11 mm; with Staphylococcus aureus it was 11 mm; in the experiment with Klebsiella pneumoniae, 11 mm; with Talaromyces marneffei, less than 10 mm; in the experiment on Pseudomonas aeruginosa it was 11 mm. The “inhibition zone (IZ)” value in the experiment on Aspergillus flavus and with Trichophyton benhamiae was 11 mm each time. Moreover, the MIC in the experiment on Escherichia coli is 12.5 µg/mL (≈ 29.7 µM); against Aspergillus fumigatus it was 12.5 µg/mL (≈ 29.7 µM); in the experiment with Staphylococcus aureus, 12.5 µg/mL (≈ 29.7 µM); in the experiment on Klebsiella pneumoniae, 12.5 µg/mL (≈ 29.7 µM); against Talaromyces marneffei, 25 µg/mL (≈ 59.4 µM); against Pseudomonas aeruginosa, 12.5 µg/mL (≈ 29.7 µM). Moreover, the MIC against Aspergillus flavus and against Trichophyton benhamiae was 12.5 µg/mL (≈ 29.7 µM) in each case.

As for `CS(=O)(=O)c1ccc(OCc2nnc3sc(-c4ccccc4)nn23)cc1`, the “inhibition zone (IZ)” value in the experiment with Escherichia coli is 11 mm; in the experiment on Aspergillus fumigatus, 11 mm; with Staphylococcus aureus it was 11 mm; with Klebsiella pneumoniae, 11 mm; with Talaromyces marneffei, less than 10 mm; in the experiment with Pseudomonas aeruginosa, 11 mm. Besides, the “inhibition zone (IZ)” value with Aspergillus flavus and with Trichophyton benhamiae was 11 mm throughout. Moreover, the MIC stood at 12.5 µg/mL (≈ 32.3 µM) with Escherichia coli; 12.5 µg/mL (≈ 32.3 µM) in the experiment on Aspergillus fumigatus; 12.5 µg/mL (≈ 32.3 µM) in the experiment on Staphylococcus aureus; 12.5 µg/mL (≈ 32.3 µM) with Klebsiella pneumoniae; 25 µg/mL (≈ 64.7 µM) with Talaromyces marneffei; 12.5 µg/mL (≈ 32.3 µM) with Pseudomonas aeruginosa. Also, the MIC in the experiment on Aspergillus flavus and with Trichophyton benhamiae was 12.5 µg/mL (≈ 32.3 µM) throughout.

For the compound `CSc1ccc(OCc2nnc3sc(-c4ccccc4Cl)nn23)cc1`, the “inhibition zone (IZ)” value in the experiment on Escherichia coli, in the experiment with Aspergillus fumigatus, in the experiment with Staphylococcus aureus, in the experiment with Klebsiella pneumoniae, with Talaromyces marneffei and in the experiment with Pseudomonas aeruginosa was less than 10 mm in each case. The “inhibition zone (IZ)” value in the experiment on Aspergillus flavus and in the experiment on Trichophyton benhamiae was less than 10 mm each time. The MIC against Escherichia coli, in the experiment on Aspergillus fumigatus, against Staphylococcus aureus, in the experiment with Klebsiella pneumoniae, against Talaromyces marneffei and with Pseudomonas aeruginosa was 25 µg/mL (≈ 64.3 µM) throughout. Also, the MIC in the experiment with Aspergillus flavus and in the experiment with Trichophyton benhamiae was 25 µg/mL (≈ 64.3 µM) throughout.

Turning to `CCSc1ccc(OCc2nnc3sc(-c4ccccc4)nn23)cc1`, the “inhibition zone (IZ)” value in the experiment on Escherichia coli, in the experiment on Aspergillus fumigatus, with Staphylococcus aureus, in the experiment on Klebsiella pneumoniae, in the experiment on Talaromyces marneffei and in the experiment on Pseudomonas aeruginosa was 16 mm in each case. Besides, the “inhibition zone (IZ)” value with Aspergillus flavus and with Trichophyton benhamiae was 16 mm each time. The MIC against Escherichia coli, in the experiment on Aspergillus fumigatus, against Staphylococcus aureus, in the experiment on Klebsiella pneumoniae, against Talaromyces marneffei and in the experiment with Pseudomonas aeruginosa was 6.25 µg/mL (≈ 17 µM) in each case. Moreover, the MIC in the experiment with Aspergillus flavus and against Trichophyton benhamiae was 6.25 µg/mL (≈ 17 µM) throughout.

As to `CCSc1ccc(OCc2nnc3sc(-c4ccc(OC)cc4)nn23)cc1`, the “inhibition zone (IZ)” value in the experiment with Escherichia coli, in the experiment on Aspergillus fumigatus, with Staphylococcus aureus, in the experiment with Klebsiella pneumoniae, in the experiment on Talaromyces marneffei and with Pseudomonas aeruginosa was less than 10 mm throughout. Further, the “inhibition zone (IZ)” value with Aspergillus flavus and with Trichophyton benhamiae was less than 10 mm throughout. Also, the MIC in the experiment with Escherichia coli, with Aspergillus fumigatus, in the experiment on Staphylococcus aureus, in the experiment with Klebsiella pneumoniae, against Talaromyces marneffei and in the experiment on Pseudomonas aeruginosa was 25 µg/mL (≈ 62.7 µM) each time. For the same compound, the MIC against Aspergillus flavus and with Trichophyton benhamiae was 25 µg/mL (≈ 62.7 µM) throughout.

The MIC is the lowest concentration found to suppress growth.
